The record followed here is ChEMBL document CHEMBL3393040, “An Orally Available BACE1 Inhibitor That Affords Robust CNS Aβ Reduction without Cardiovascular Liabilities” (ACS Med Chem Lett, 2015).

The source made the active and inactive calls. The calls are words filed in the database; no cut-off is given here.

Assay [1] addresses T1, Beta-secretase 1 (Homo sapiens, UniProt P56817). In words: Inhibition of BACE1 in HEK293 cells stably expressing APPSW assessed as reduction in Abeta40 level incubated overnight at 0.0005 to 10 uM by ELISA method. The format is cell-based. (ELISA stands for enzyme-linked immunosorbent assay.)
The subject of assay [2] is Rhesus monkey. In words: Reduction in Abeta40 level in rhesus monkey CSF at 5 mg/kg, po administered as single dose by ELISA method. The format is functional, organism-based. On the set-up: dose 5 mg/kg. To be noted: Macaca mulatta. In a few lines: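 Rhesus monkey time-course PD study after a 5 mg/kg oral dose, with CSF Aβ40 followed over time. An indirect response PK–PD model generated the in vivo unbound plasma IC50.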

Assay [3] relates to Rattus norvegicus. In words: Reduction in Abeta40 level in Sprague-Dawley rat CSF at 3 mg/kg, po administered as single dose after 4 hrs by immunoassay. The arrangement: dose 3 mg/kg. In kind it is functional, organism-based. In a few lines: (§1)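 Male Sprague–Dawley rats received a single oral dose. Aβ40 was measured in CSF and brain 4 h later and reported as % reduction. EC50 is expressed as unbound plasma concentration.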

The target of assay [4] is T1, Beta-secretase 1. Briefly: Inhibition of human recombinant BACE1 pre-incubated with enzyme for 60 mins before fluorescent substrate addition FRET method.
Assay [5] has as its system Rattus norvegicus. In words: Reduction in Abeta40 level in Sprague-Dawley rat CSF at 3 mg/kg, po administered as single dose by immunoassay. The format is functional. In a few lines:
as §1

Assay [6] relates to Rattus norvegicus. In words: Reduction in Abeta40 level in Sprague-Dawley rat CSF at 10 mg/kg, po administered as single dose by immunoassay. In kind it is functional. In a few lines: as §1

T1 sequence (P56817 whole entry): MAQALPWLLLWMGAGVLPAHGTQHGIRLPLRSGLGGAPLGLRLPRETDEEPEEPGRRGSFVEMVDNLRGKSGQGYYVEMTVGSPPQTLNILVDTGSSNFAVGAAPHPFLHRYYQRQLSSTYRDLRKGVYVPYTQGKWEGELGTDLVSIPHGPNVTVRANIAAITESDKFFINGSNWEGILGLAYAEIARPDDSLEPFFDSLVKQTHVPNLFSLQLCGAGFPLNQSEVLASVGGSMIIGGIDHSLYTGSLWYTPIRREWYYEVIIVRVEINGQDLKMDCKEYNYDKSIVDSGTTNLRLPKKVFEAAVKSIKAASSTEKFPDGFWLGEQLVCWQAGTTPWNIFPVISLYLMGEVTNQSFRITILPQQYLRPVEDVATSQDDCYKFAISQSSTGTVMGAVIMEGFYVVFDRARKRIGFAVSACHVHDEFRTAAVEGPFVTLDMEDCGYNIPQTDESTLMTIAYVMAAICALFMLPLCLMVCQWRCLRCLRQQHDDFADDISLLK

Regarding `Cc1cc(-c2cc3c(c(F)n2)Oc2ccc(-c4cccnc4F)cc2[C@@]32COC(N)=N2)ccn1`, the IC50 – broadly, the concentration needed to halve the response being measured – in assay [1] is 12 nM.

`NC1=N[C@@]2(CO1)c1cc(-c3cccnc3F)ccc1Oc1c2cc(N2CCC(F)(F)C2)nc1F`: the IC50 in assay [1] amounted to 4 nM.

On to `NC1=N[C@@]2(CO1)c1cc(-c3ncccc3F)ccc1Oc1c2cc(C2=CCCOC2)nc1F`, for which the inhibition result in assay [2] and in assay [3] was “Active” throughout. The IC50 was found to be 4 nM in assay [1] and 0.3 nM in assay [4].

Consider `NC1=N[C@@]2(CO1)c1cc(-c3cccnc3F)ccc1Oc1c2cc(N2CCOCC2)nc1F`, for which, in assay [1], the IC50 was 5 nM. Further, in assay [5], testing at 3 mg/kg gave an inhibition in vivo of 69%.

For the molecule `NC1=N[C@@]2(CO1)c1cc(-c3cccnc3F)ccc1Oc1c2cc(C2=CCOCC2)nc1F`, the IC50 in assay [1] turned out to be 4 nM; in assay [4] it was 0.3 nM.

`NC1=N[C@@]2(CO1)c1cc(-c3cccnc3F)ccc1Oc1c2cc(C2=CCCCO2)nc1F`: the IC50 in assay [1] was 4.8 nM.

As to `NC1=N[C@@]2(CO1)c1cc(-c3cccnc3F)ccc1Oc1c2cc(-c2ccncc2)nc1F`, the inhibition in vivo (as a rule, the relative decrease from the control value, in per cent) at 3 mg/kg in assay [5] worked out at 36%.

For the molecule `NC1=N[C@@]2(CO1)c1cc(-c3cccnc3F)ccc1Oc1c2cc(-c2ccnc(F)c2)nc1F`, the IC50 in assay [1] amounted to 6.5 nM; in assay [4] it was 0.4 nM. The molecule also had an inhibition in vivo at 3 mg/kg in assay [5] of 58%.

For the molecule `Cc1cc(-c2cc3c(c(F)n2)Oc2ccc(-c4cccnc4F)cc2[C@@]32COC(N)=N2)on1`, the IC50 in assay [1] was 23 nM; in assay [4], 0.3 nM.

Consider `NC1=N[C@@]2(CO1)c1cc(-c3cccnc3F)ccc1Oc1c2cc(N2CCC(F)(F)CC2)nc1F`, for which the IC50 in assay [1] is 6 nM.

Turning to `NC1=N[C@@]2(CO1)c1cc(-c3cccnc3F)ccc1Oc1c2cc(-c2ccccc2)nc1F`, the inhibition in vivo at 10 mg/kg in assay [6] stood at 75%. Moreover, the IC50 in assay [1] was determined as 8 nM; in assay [4], 0.7 nM.

Turning to `NC1=N[C@@]2(CO1)c1cc(-c3cccnc3F)ccc1Oc1c2cc(N2CC[C@@H](F)C2)nc1F`, the figures for the IC50 in assay [1] and in assay [4] were 3 nM and 0.2 nM, respectively.
